TRPC6 inh – mouse TRPC6 channel inhibitors, primary screen, cell-based, HEK293, membrane potential dye; Short transient receptor potential channel 6 (Mus musculus), Q61143; ACh-evoked depolarization; hits give low values; B-score at 10 µM; 310,000 tested, 1.1% active; AID 2553, 2010;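 active = B-score under library mean minus 3 SD, initial fluorescence not abnormally high, positive integrated signal ratio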;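 also: B-score derived from integrated fluorescence ratio over the kinetic read; more negative B-score means stronger inhibition of depolarization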
Target sequence (Q61143 whole entry, looked up): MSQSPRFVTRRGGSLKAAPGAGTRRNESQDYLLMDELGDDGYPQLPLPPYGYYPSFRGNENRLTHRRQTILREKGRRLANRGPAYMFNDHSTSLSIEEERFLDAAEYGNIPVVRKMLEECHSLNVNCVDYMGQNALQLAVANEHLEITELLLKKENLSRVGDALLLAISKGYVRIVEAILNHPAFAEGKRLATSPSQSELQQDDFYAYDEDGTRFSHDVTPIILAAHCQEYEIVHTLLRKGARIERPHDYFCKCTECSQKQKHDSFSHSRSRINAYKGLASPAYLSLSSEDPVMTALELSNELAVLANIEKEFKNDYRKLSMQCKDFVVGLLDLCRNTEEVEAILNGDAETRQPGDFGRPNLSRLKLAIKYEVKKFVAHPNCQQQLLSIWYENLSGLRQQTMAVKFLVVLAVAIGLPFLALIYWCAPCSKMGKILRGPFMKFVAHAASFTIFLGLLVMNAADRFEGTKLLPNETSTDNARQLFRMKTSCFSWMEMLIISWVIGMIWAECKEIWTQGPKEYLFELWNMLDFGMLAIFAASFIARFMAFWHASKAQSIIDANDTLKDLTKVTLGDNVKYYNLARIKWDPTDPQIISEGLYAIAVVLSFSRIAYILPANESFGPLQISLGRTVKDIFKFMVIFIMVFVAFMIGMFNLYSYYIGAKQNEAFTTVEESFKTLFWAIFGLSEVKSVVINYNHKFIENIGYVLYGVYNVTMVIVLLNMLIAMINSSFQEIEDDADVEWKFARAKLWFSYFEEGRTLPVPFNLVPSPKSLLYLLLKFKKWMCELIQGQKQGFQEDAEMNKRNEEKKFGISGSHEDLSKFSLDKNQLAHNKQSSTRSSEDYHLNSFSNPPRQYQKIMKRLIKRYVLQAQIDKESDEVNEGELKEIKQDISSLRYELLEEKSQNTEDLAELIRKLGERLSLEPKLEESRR
TRPC4 act – activators of mouse TRPC4 channel, primary screen, Fluo4 calcium, HEK293 TRPC4beta/mu-opioid cells; Short transient receptor potential channel 4 (Mus musculus), Q9QUQ5; Fluo4 calcium fluorescence; hits give high values; B-score at 10 µM; 310,000 tested, 0.49% active;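 active = B-score above 5 SD of library B-scores, and initial fluorescence ratio not above library mean plus 5 SD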;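 also: positive B-score marks a calcium rise read as TRPC4 activation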
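Material: HEK293 stable line with TRPC4beta plus mu-opioid receptor; technique: Fluo4 calcium-sensitive dye fluorescence, kinetic, 1 Hz baseline; timing: Fluo4 dye loading 45 min at room temperature, 110 s recording; controls: assay buffer as low control, maximal DAMGO as high control; read-out: integrated baseline-normalised fluorescence ratio, converted to per-well B score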
TRPC4 PAM – positive allosteric modulators of TRPC4, primary screen, cell-based, mouse TRPC4beta, HEK293 mu-opioid, Fluo-4 calcium; DAMGO EC20, Fluo-4 Ca2+ flux; hits give high values; B-score at 10 µM; 310,000 tested, 0.42% active; AID 2227, 2009;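 active = B-score of calcium response area above 5 SD of library B-scores, with initial fluorescence ratio within 5 SD of library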
TRPC4 block – inhibitors of mouse TRPC4 channel, primary screen, Fluo4 calcium, HEK293 TRPC4beta/mu-opioid cells; Short transient receptor potential channel 4 (Mus musculus), Q9QUQ5; DAMGO-evoked Fluo4 calcium flux; hits give low values; B-score at 10 µM; 300,000 tested, 0.39% active; AID 2247, 2010;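 active = B-score over 3 SD under the library average, no early fluorescence shift, positive overall ratio signal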
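Material: HEK293 cells with stable TRPC4beta plus mu-opioid receptor expression; probe or stimulus: DAMGO in two steps, submaximal then maximal; technique: Fluo4 calcium fluorescence by kinetic imaging, 5 s 1 Hz baseline; measure: integrated fluorescence ratio relative to baseline, converted to per-well B score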
TRPC6 activator – mouse TRPC6 channel activators, primary screen, cell-based, HEK293, membrane potential dye; B-score at 10 µM; Short transient receptor potential channel 6 (Mus musculus), Q61143; 310,000 tested, 0.13% active; AID 2550, 2010; HEK293-TRPC6 membrane potential dye fluorescence; hits give high values;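 active = B-score of the integrated fluorescence ratio above library mean plus 3 SD, and starting fluorescence ratio within library mean plus 5 SD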;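 also: higher score means more depolarization so channel activation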
Of the large screens only hits and unclear results are named; the others gave an inactive call. An excerpt weighted towards active compounds, which were near 2.3% of everything screened.

COc1ccc(Cn2nnnc2C(c2cc3cc(C)ccc3[nH]c2=O)N2CCN(C)CC2)cc1 (stereo not drawn)	TRPC4 block -7
N=c1n(CCN2CCCCC2)c2ccccc2n1CC(O)c1ccc(Cl)c(Cl)c1 (stereo not drawn)	none
Cc1nn2c(N3CCN(C)CC3)c3c(nc2c1-c1ccccc1)CCCC3	TRPC4 PAM 28
CCc1ccccc1NC(=O)Cn1nnc(C(=O)NCc2cccc(OC)c2)c1N	none
COc1ccc(C(=O)C2CCCN(Cc3c(C)[nH]c4ccccc34)C2)c(OC)c1 (stereo not drawn)	TRPC6 inh -5
COc1ccc(CCNC(=O)C2CCC(=O)N2S(=O)(=O)c2ccc(C)cc2)cc1 (stereo not drawn)	none
CCOP(=O)(OCC)c1nc(-c2cccc3ccccc23)oc1NCc1ccc(OC)cc1	TRPC4 PAM 13
CC(=O)Nc1ccc(N/C(N)=N/c2nc(C)cc(C)n2)cc1	none
CC(C)CCn1c(Sc2nc3ccccc3o2)nc2c1c(=O)[nH]c(=O)n2C	TRPC4 PAM 17
O=C(Nc1cccc(C(F)(F)F)c1)c1cccc(NS(=O)(=O)c2ccc(O)c(C(=O)O)c2)c1	TRPC4 PAM 22
COc1cc(/C=C/c2ccc3c([N+](=O)[O-])cccc3n2)ccc1OCC(=O)O	none
Cc1c(O)nc(SC2CC(=O)N(c3cc(Cl)cc(Cl)c3)C2=O)[nH]c1=O (stereo not drawn)	none
C/C(=C\c1cccc(Cl)c1Cl)C(=O)c1c(C)cc(C)[nH]c1=O	TRPC4 PAM 19
N#Cc1ccc(-c2nc3ccc(Br)cc3c(=O)n2O)cc1	none
Cc1ccc(/C=C(\C#N)C(=O)NCC2CCCO2)o1 (stereo not drawn)	TRPC4 act 55
NC(=O)C1CCN(CC(=O)Nc2ccc(S(=O)(=O)N3CCOCC3)cc2)CC1	none
CCN(CC)C(=O)c1cn(-c2cccc(OC)c2)c(=O)c2ccccc12	none
N=c1c(C(=O)NCc2ccc(F)cc2)cc2c(=O)n3ccccc3nc2n1Cc1ccco1	TRPC4 PAM 15
S=c1[nH]nc(-c2ccncc2)n1/N=C/c1cn(-c2ccccc2)nc1-c1ccccc1	TRPC4 PAM 13
COc1ccc(CCNC(=O)COc2ccccc2[N+](=O)[O-])cc1OC	none
CCN1CCN(C2=NC(=O)/C(=C/c3ccc(C)o3)S2)CC1	TRPC4 PAM 14
CCOC(=O)/C(=C\c1ccc(Cl)cc1)c1nc2sc(C)c(C)c2c(=O)[nH]1	TRPC4 PAM 11
COc1ccc(C(CNC(=O)c2cccc(NS(=O)(=O)c3ccc(Br)cc3)c2)N(C)C)cc1 (stereo not drawn)	TRPC4 act 154
CN(CC1CCCN(CCc2ccccc2F)C1)C(=O)c1ccoc1 (stereo not drawn)	none
Cc1c(CCOC(=O)c2cccc([N+](=O)[O-])c2)sc[n+]1CC(=O)c1ccccc1	TRPC4 block -6
COCCNC(=O)C(c1ccc(F)cc1)N(C(=O)CCC(=O)Nc1ccccn1)C1CCCCC1 (stereo not drawn)	none
O=C(NNC(=S)NC(=O)c1ccccc1Cl)c1cccc([N+](=O)[O-])c1	TRPC4 act 106
CCOC(=O)C1=C(C)N(C)C(=S)NC1c1cccc(Cl)c1Cl (stereo not drawn)	TRPC4 PAM 21
CC(C)CCc1noc(CN2CCN(c3ccc(Cl)cn3)CC2)n1	TRPC4 PAM 16
CCOc1ccc(NS(=O)(=O)c2ccc(NC(=S)NC(=O)CC(C)C)cc2)cc1	TRPC4 PAM 22
O=[N+]([O-])c1cccc(-c2nnc(C3CC3)o2)c1	TRPC4 block -6
COc1ccc(CCNC(=O)c2ccc3c(c2)S(=O)(=O)N=C2CCCCCN23)cc1	none
Oc1c(Br)cc(Br)c(/C=N/n2c(-c3ccccc3)n[nH]c2=S)c1Br	TRPC4 PAM 28
CCOC(=O)C1CCN(c2nc3cc(OC)ccc3cc2C#N)CC1	none
COc1ccc(C(=O)Nc2ccccc2C(=O)Nc2ccncc2)cc1	none
CCC1CN(C(=O)Nc2ccc(C)cc2)c2cc(C)ccc2O1 (stereo not drawn)	TRPC4 block -6
COc1cc(CN(C)CC2CCCN(CCc3ccccc3F)C2)cc(Cl)c1OC (stereo not drawn)	TRPC4 block -6
CCCCC(=O)NC(c1ccccc1)c1ccc2cccnc2c1O (stereo not drawn)	none
Cc1ccc(O)c(NC(=S)NC(=O)Cc2ccc(Cl)cc2)c1	TRPC4 PAM 12
O=C1CCCc2nc(N3CCN(C(c4ccccc4)c4ccccc4)CC3)ncc21	TRPC4 act 43
CCN(CC)CCOC(c1ccccc1)c1ccc(C)cc1 (stereo not drawn)	none
CCOc1cc2c3c(c1)C(C)=CC(C)(C)N3C(=O)C2=O	none
CCCCN(CC)CCNC(=O)Cn1cc2c(n1)-c1c(oc(C(=O)N3CCCC3)c1C)CC2	TRPC4 act 125
Cc1ccc(S(=O)(=O)N(C)CC(=O)Nc2cc(C)ccn2)cc1	none
OCC1(CCOc2ccccc2)CCN(Cc2ccc(OC(F)F)cc2)CC1	none
C=CS(=O)(=O)c1sc(Cl)c(N2CCOCC2)c1[N+](=O)[O-]	TRPC4 block -6
O=C1CC(c2ccccc2)CC(=NCCO)/C1=C(\O)CCCN1C(=O)c2ccccc2C1=O (stereo not drawn)	none
O=C(CN1C(=O)c2ccccc2C1=O)Nc1ccccc1C(F)(F)F	none
CC#CC#Cc1cccc(=O)o1	none
COc1ccc(OC)c(Nc2cc(C)nc3nc(C)nn23)c1	none
Cc1cnc(CNC(=O)CC2C(=O)NCCN2Cc2cccc(F)c2F)cn1 (stereo not drawn)	none
O=C(Nc1ccccc1)C1=C[C@H](C2CCCCC2)C[C@H](OCc2ccc(CO)cc2)O1	TRPC4 PAM 19
C=CCNC(=O)/C(C#N)=C/c1ccc(SC)cc1	TRPC4 PAM 10
O=C(c1ccccc1F)N1CCN(c2ccc([N+](=O)[O-])c3ncccc23)CC1	none
CC(=O)C1=C(S(=O)(=O)c2ccc(C)cc2)CS(=O)(=O)C1	TRPC4 block -7
CCOC(=O)C1(Cc2ccc(Cl)cc2)CCN(Cc2cn(CC)nc2C)CC1	TRPC4 act 68, TRPC4 block -6
Clc1cccc(COn2c(-c3ccc(Cl)cc3Cl)nc3ncccc32)c1	TRPC4 block -6
CCc1nc(NC(=O)NS(=O)(=O)c2ccccc2C(=O)OC)nc(OC)n1	none
CCCCN(C)CCCNC(=O)CS(=O)Cc1nc(-c2ccc(OC)c(OC)c2)oc1C (stereo not drawn)	none
